Compound activity deposited in PubChem by several laboratories.
MMP-13 inhibitor: MMP13 (human) collagenase inhibition | P45452 | MMP-13 fTHP FRET cleavage, Mca fluorescence | inhibition, % at 4 µM | 65,000 compounds, 0.07% hits;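 active means inhibition above the mean of compound-free control plate wells plus 3 SD, cut at about 14% in these data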;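 further: 0% = DMSO wells and 100% = wells with reference MMP-13 inhibitor after basal subtraction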
D1 mod: allosterically modulates the human D1 dopamine receptor. B-score at 10 µM. 58,000 compounds, 5.9% hits. P21728. AID 641. HEK293 D1, CRE-luciferase, dopamine EC30 potentiation; actives deviate in either direction;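 active means luminescence count or its row- and column-corrected plate score outside the 99.7% band of the plate's sample wells, on either side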
Target sequence (P21728 whole entry, looked up): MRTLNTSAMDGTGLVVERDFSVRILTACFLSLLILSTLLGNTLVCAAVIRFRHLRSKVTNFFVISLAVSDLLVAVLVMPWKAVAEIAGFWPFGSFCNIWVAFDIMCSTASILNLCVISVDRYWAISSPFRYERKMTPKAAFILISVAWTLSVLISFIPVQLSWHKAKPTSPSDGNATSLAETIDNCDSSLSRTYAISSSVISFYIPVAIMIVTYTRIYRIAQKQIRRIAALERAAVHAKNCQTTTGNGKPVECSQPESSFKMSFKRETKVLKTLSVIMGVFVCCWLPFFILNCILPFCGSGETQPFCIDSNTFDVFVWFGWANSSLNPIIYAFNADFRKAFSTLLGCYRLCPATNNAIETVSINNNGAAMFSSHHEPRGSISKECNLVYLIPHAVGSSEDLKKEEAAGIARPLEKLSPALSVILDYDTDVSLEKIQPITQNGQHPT
AP complement: alternative pathway complement inhibition, orthogonal assay | 62,000 compounds, 0.08% hits | Human serum alternative complement pathway, LPS-coated ELISA, C3 deposition; tested in compound mixtures | inhibition, % at 5 µM;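 active means inhibition above 30% in each of the two pooled mixtures holding the compound, so the lower value exceeds 30%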;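 further: 0% = serum in Mg-EGTA without compound and 100% = EDTA serum blank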
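Medium: diluted human serum in Mg2+-EGTA GVB++. Assay system: human serum complement alternative pathway, C3 deposition onto LPS. Also added: Plate-bound LPS. Technique: Anti-C3 ELISA, OD 450 nm. Measure: percent inhibition. Incubation: 1 h at 37 °C. Dosing: 5 µM each compound, pools of ten, 50 µM per pool.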
Calb biofilm kill: kills Candida albicans biofilms. C. albicans biofilm + clotrimazole, Alamar Blue. inhibition, % at 6 µM. 85,000 compounds, 0.14% hits. AID 834;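 active means inhibition above 20%; inactive means inhibition below 20%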;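 further: preformed 24 hr biofilms exposed to compound for 48 hr; 0% = biofilm without compound and 100% = blank killed by clotrimazole plus chlorhexidine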
hDAT+cocaine: changed human dopamine transporter uptake under cocaine IC80. LLC-PK1 hDAT cells, [14C]-dopamine uptake with cocaine IC80; actives deviate in either direction. Q01959. 110,000 compounds, 1.3% hits. B-score at 10 µM;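 active means Z score or B-score, a plate-position-corrected score, falls beyond the plate's 99.7% confidence bounds, in either direction; inactive means both scores lie inside the 99.7% bounds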;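 further: scored against the spread of the other compound wells on the same plate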
D1 mod confirm: D1 receptor (human) allosteric modulation, confirmed. luminescence at 10 µM. HEK293 D1 CRE-luciferase, dopamine EC30 potentiation; active compounds read high. shares compounds with D1 mod. AID 642. 2,200 compounds, 88% hits;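 active means luminescence in either of two replicates above the same-plate mean plus 3 SD of the low-dose dopamine control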
D1 no dopamine: D1 (human) signaling in absence of dopamine; shares compounds with D1 mod; 1,900 compounds, 0.8% hits; HEK293 D1 CRE-luciferase, luminescence, no dopamine; active compounds read high; luminescence at 10 µM; in the data active means luminescence above about 3900
Isoprot counter: isoproterenol response counter-screen activity for D1 modulators | shares compounds with D1 mod | HEK293 D1 CRE-luciferase, isoproterenol EC30 counter-screen; active compounds read high | luminescence at 10 µM | 2,200 compounds, 63% hits;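 active means luminescence in either replicate above plate mean of wells with a partly effective reference agonist dose plus 3 SD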;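 further: isoproterenol raises cAMP through native beta-adrenoceptor Gs so signal bypasses D1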
* = called active by the depositor; x = no result given. Only a selection was taken, and hits are over-represented in it overall.

SMILES	MMP-13 inhibitor	D1 mod	AP complement	Calb biofilm kill	hDAT+cocaine	others
CC[N+](CC)(CC)CC	x	x	x	x	0.9
NCCc1c[nH]c2ccccc12	x	x	x	x	0.037
CCN1C[C@]2(COC)CC[C@H](O)[C@@]34C5C[C@@H]6[C@@H](OC)C[C@@](O)(C5[C@H]6O)[C@](O)([C@@H](OC)C23)[C@@H]14 (some centres undefined)	x	x	x	x	0.073
COc1ccc2[nH]cc(C3=CCNCC3)c2c1	x	x	x	x	-0.22
CC(=O)N(C)CC#CCN1CCCC(CO)C1 (centres undefined)	x	x	x	x	-0.025
CC(=O)c1c(O)n(C)c(=S)n(-c2ccccc2)c1=O	-4	3.1*	-2	x	-0.21	D1 mod confirm=10036*;D1 no dopamine=1820;Isoprot counter=2956
C/C=C1\CN2[C@H]3C[C@@]45c6ccccc6N(C)[C@H]4[C@@H]2CC1C3[C@H]5O (some centres undefined)	x	x	x	x	0.069
COC(=O)C1=C(c2ccc(S(C)(=O)=O)cc2)C[C@@H]2CC[C@H]1N2C(=O)NCCNC(C)=O	x	x	x	x	-0.2
COc1ccccc1N1CCN(Cc2cccc(OC)c2O)CC1	3	-4.2*	-8	x	-0.096
OC(c1ccccc1)(c1ccccc1)C1CCNCC1	x	x	x	2	-6.1*
CN(CC#CCN1CCCC1)C(=O)c1cccc(Cl)c1	x	x	x	x	0.18
CCOP(=O)(C(NC(=O)c1ccccc1Cl)=C(Cl)Cl)c1ccccc1 (centres undefined)	x	x	x	69*	0.7
N[C@@H](Cc1c[nH]c2ccccc12)c1nnc(SCc2ccccc2)o1	2	0.41	13	x	3.2
COc1nc(C)nc(NC(=O)NS(=O)(=O)c2ccccc2Cl)n1	x	x	x	x	-0.00085
O=C1NC(=O)C2(Cc3ccccc3N3CCCC32)C(=O)N1Cc1ccccc1 (centres undefined)	-7	-0.047	9	10	-1.5
O=C1NC(=O)C2(Cc3c(nc4ccccn4c3=O)N3CCCCCC32)C(=O)N1Cc1ccccc1 (centres undefined)	-6	-0.31	14	3	2.5*
Oc1ccc(C2=CCNCC2)cc1O	x	x	x	x	0.41
Cc1ccc2c(c1)C1CN(C)CCC1N2C(=O)c1ccco1 (centres undefined)	2	-0.0049	-1	6	0.29
CN1CC=C(c2c[nH]c3ccccc23)CC1	-6	-3.7*	2	11	-1.3
COC1CC(OC2CCC3(C)C(CCC4C3CCC3(C)C(C5=CC(=O)OC5)C(OC(C)=O)CC43O)C2)OC(C)C1OC1OC(COC2OC(CO)C(O)C(O)C2O)C(O)C(O)C1O (centres undefined)	x	x	x	x	-8.9*
O=C(COc1ccc(Cl)cc1)N1CCN(Cc2ccccc2)CC1	3	0.067	24	3	-0.17
CC(=NC(C)c1ccccc1)c1c(O)[nH]c(=O)[nH]c1=O (centres undefined)	x	x	x	x	-0.16
CCCCOCCCn1c(N)c(C(=O)OCCOC)c2nc3ccccc3nc21	-368	-1	x	4	1.2*
CCN(CC)Cc1c[nH]c2ccccc12	4	-8.4*	0	6	-0.18
N[C@@H](Cc1c[nH]c2ccccc12)c1nnc(SCc2ccc(Cl)cc2)o1	-1	-1	18	4	-8.5*
SMILES	MMP-13 inhibitor	D1 mod	AP complement	Calb biofilm kill	hDAT+cocaine	others
COC(=O)C1=C(c2ccc(S(C)(=O)=O)cc2)C[C@@H]2CC[C@H]1N2C(=O)N1CCC(O)CC1	x	x	x	x	-0.36
Cc1ccc2c(c1)C1CN(C)CCC1N2C(=O)Nc1cccc(Cl)c1 (centres undefined)	x	x	x	4	3.4*
Nc1c(C(=O)OC2CCCCC2)c2nc3ccccc3nc2n1CC1CCCO1 (centres undefined)	-207	-1.5	8	8	3.4*
CC(C)OCCCNC(=O)c1c(N)n(CC2CCCO2)c2nc3ccccc3nc12 (centres undefined)	-91	-0.75	6	7	-0.16
O=C(Cn1ncc2c3ccccc3n(Cc3cccc(Cl)c3)c2c1=O)N1CCC2(CC1)OCCO2	-9	1.4	2	8	6*
COc1ccc(-c2cc(=O)c3c(OC)c(OC)c(OC)cc3o2)cc1	x	x	x	x	4.7*
CCCCCn1c(N)c(C(=O)NCCN2CCOCC2)c2nc3ccccc3nc21	-184	x	11	x	0.96
CCCNC(=O)c1c(N)n(CC2CCCO2)c2nc3ccccc3nc12 (centres undefined)	-120	-0.19	11	1	-8.9*
Cn1c2ccccc2c2cnn(CC(=O)N3CCC4(CC3)OCCO4)c(=O)c21	x	x	x	0	x
C[C@@H]1O[C@@H](O[C@H]2C[C@@H](O)[C@]3(CO)[C@H]4[C@H](O)C[C@]5(C)[C@@H](C6COC(=O)C6)CC[C@]5(O)[C@@H]4CC[C@]3(O)C2)[C@H](O)[C@H](O)[C@H]1O (some centres undefined)	x	x	x	x	-6.4*
CCC(=NC1CC1)c1c(O)n(C2CCCCC2)c(=O)[nH]c1=O	1	17*	23	7	-0.68	D1 mod confirm=12336*;D1 no dopamine=1856;Isoprot counter=4136*
OC(c1ccc(F)cc1)(c1ccc(F)cc1)[C@@H]1CCCN1	x	x	x	x	-3.2
CCC(=NCCC1=CCCCC1)c1c(O)[nH]c(=O)[nH]c1=O	4	5.4*	6	0	-0.41	D1 mod confirm=16104*;D1 no dopamine=1808;Isoprot counter=3944*
c1ccc([C@@H]2CO2)cc1	x	x	x	x	-0.53
O=C(CCCN1CCC2(CC1)C(=O)NCN2c1ccccc1)c1ccc(F)cc1	-7	-6.5*	10	7	0.55
CCCC1(CCC)C(=O)NC(=NCc2ccccc2)NC1=O	-1	-0.32	19	6	-7.4*
COc1cccc(CN2CCN(C(=O)COc3ccc4ccccc4c3)CC2)c1	0	x	x	7	2.4*
Cc1nc2cc(C(F)(F)F)ccc2n1C1CCN(Cc2nnnn2CCc2ccccc2)CC1	x	x	x	-1	3.5*
Oc1c(Cl)c(Cl)c(Cl)c(Cl)c1Cl	x	x	x	x	-1.1
CSC(=Nc1ccccc1)c1c(O)n(C)c(=O)n(C)c1=O	-1	-0.52	-3	5	0.3
COc1ccccc1/C=N/N=C(/N)N[N+](=O)[O-]	x	x	x	44*	0.03
COCC(C)OC(=O)c1c(N)n(Cc2ccco2)c2nc3ccccc3nc12 (centres undefined)	-351	12*	x	1	1.5
COCCCn1c(N)c(C(=O)NCCC(C)C)c2nc3ccccc3nc21	-79	0.97	15	10	3*
CCN1C[C@]2(CO)CC[C@H](OC)[C@@]34C5C[C@H]6[C@H](OC)C5[C@](O)(C[C@H]6OC)[C@@](O)(C(OC)C23)[C@@H]14 (some centres undefined)	x	x	x	x	1.4
